Measured values reported in publication PMC7820547 (iScience, 2021).
Residue numbers refer to the chain shown, from its start. pIC50, pKd: −log10 of the molar value.

Assays:
[1] = molecular target: T1, hSHMT1 WT (Homo sapiens, UniProt P34896); assay: Surface plasmon resonance binding of Gly-DCA to hSHMT1 WT
T1 sequence (P34896 1-483): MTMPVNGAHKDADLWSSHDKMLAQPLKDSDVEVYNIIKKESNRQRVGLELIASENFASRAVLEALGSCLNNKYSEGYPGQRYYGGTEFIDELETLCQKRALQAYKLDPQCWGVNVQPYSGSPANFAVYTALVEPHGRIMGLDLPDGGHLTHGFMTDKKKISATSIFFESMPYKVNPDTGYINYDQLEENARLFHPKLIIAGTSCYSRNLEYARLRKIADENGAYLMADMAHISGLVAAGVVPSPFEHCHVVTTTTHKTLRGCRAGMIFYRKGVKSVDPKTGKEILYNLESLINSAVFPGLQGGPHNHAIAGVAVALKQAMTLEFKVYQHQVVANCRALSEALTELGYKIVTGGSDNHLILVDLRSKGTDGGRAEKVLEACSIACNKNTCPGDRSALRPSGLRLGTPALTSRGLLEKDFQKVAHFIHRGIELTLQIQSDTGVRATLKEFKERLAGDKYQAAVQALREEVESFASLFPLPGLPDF
Summary of the method: (§1)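 His6-hSHMT1, wild type or point mutant, was captured fresh on an NTA sensor chip each cycle. Contact 30 s, dissociation 300 s; Kd by Scatchard analysis.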

[2] = molecular target: T2, hSHMT1 E75L (Homo sapiens, UniProt P34896, E75L); assay: Surface plasmon resonance binding of Gly-DCA to mutant hSHMT1 E75L
T2 sequence (P34896 1-483 E75L): T1 sequence (P34896 1-483) with E75L
Summary of the method: as §1

[3] = molecular target: T3, hSHMT1 R402A (Homo sapiens, UniProt P34896, R402A); assay: Surface plasmon resonance binding of Gly-DCA to mutant hSHMT1 R402A; settings: SPR, 25°C
T3 sequence (P34896 1-483 R402A): T1 sequence (P34896 1-483) with R402A
Summary of the method: as §1

[4] = molecular target: T4, hSHMT2 WT (Homo sapiens, UniProt P34897); assay: Surface plasmon resonance binding of Gly-DCA to hSHMT2 WT
T4 sequence (P34897 30-504): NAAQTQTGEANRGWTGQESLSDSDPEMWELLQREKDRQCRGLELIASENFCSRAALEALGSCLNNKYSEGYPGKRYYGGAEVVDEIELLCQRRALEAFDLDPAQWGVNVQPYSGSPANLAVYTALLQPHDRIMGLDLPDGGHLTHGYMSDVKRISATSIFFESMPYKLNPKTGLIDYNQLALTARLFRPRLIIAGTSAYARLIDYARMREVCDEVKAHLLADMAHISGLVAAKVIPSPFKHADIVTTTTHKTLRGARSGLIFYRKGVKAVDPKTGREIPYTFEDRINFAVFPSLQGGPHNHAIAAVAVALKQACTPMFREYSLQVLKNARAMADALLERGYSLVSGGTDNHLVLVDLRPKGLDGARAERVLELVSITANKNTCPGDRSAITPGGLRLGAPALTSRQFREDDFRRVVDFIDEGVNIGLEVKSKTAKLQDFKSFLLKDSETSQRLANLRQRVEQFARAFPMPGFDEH
Summary of the method: (§2)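 Wild-type or mutant His6-hSHMT2 was captured on an NTA sensor chip in each cycle. Analyte (test compound) was run at 0.8, 0.4, 0.2, 0.1, 0.05 and 0.025 µM in 10 mM HEPES pH 7.5, 200 mM NaCl, 2 mM β-mercaptoethanol, 50 µM PLP, 0.01% Tween 20 and 5% DMSO. Contact 30 s, dissociation 300 s; Scatchard-derived Kd.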

[5] = molecular target: T5, hSHMT2 E98L (Homo sapiens, UniProt P34897, E98L); assay: Surface plasmon resonance binding of Gly-DCA to mutant hSHMT2 E98L; settings: SPR, 25°C
T5 sequence (P34897 30-504 E98L): T4 sequence (P34897 30-504) with E69L
Summary of the method: as §2

[6] = molecular target: T6, hSHMT2 R425A (Homo sapiens, UniProt P34897, R425A); assay: Surface plasmon resonance binding of Gly-DCA to mutant hSHMT2 R425A; settings: SPR, 25°C
T6 sequence (P34897 30-504 R425A): T4 sequence (P34897 30-504) with R396A
Summary of the method: as §2

[7] = molecular target: T7, hSHMT2 (Homo sapiens, UniProt P34897); assay: Isothermal titration calorimetry; format: binding
T7 sequence (P34897 30-504): T4 sequence (P34897 30-504)
Summary of the method: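 Purified His6-hSHMT2 (28.9 µM) in the cell was titrated with 300 µM test compound from the syringe at 37 °C, stirring 750 rpm. One small initial injection, then 12 injections at 180 s intervals; thermodynamic parameters were calculated from the titration.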

[8] = molecular target: T8, hSHMT1 (Homo sapiens, UniProt P34896); assay: Differential scanning calorimetry; format: binding; settings: DSC, 50 μM Gly-DCA, 18 μM hSHMT1; Tm without ligand 69.6°C
T8 sequence (P34896 1-483): T1 sequence (P34896 1-483)
Summary of the method: (§3)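 Recombinant His6-tagged human enzyme from E. coli BL21(DE3)pLysS, Ni-NTA then gel filtration. Scanned 20 to 110 °C at 1 °C/min in 10 mM HEPES pH 7.5, 0.5 mM EDTA, 2 mM β-mercaptoethanol and 1% DMSO, with 18 µM (1.0 mg/mL) enzyme and 50 µM test compound. hSHMT1 used 100 mM NaCl and no PLP; hSHMT2 used 200 mM NaCl and 50 µM PLP. Non-two-state denaturation model fitted.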

[9] = molecular target: T7, hSHMT2; assay: Differential scanning calorimetry; format: binding; settings: DSC, 50 μM Gly-DCA, 18 μM hSHMT2, 50 μM PLP; Tm without ligand 65.1°C
Summary of the method: as §3

[10] = molecular target: T8, hSHMT1; settings: ITC, ref Nonaka et al., 2019, cited from earlier work
[11] = molecular target: T7, hSHMT2; assay: Inhibition assay of Ser-Gly conversion; format: biochemical
[12] = ITC, 37°C, pH 7.5, 200 mM NaCl, 50 μM PLP

Row | pKd [1] | pKd [2] | binding affinity for hSHMT1 R402A [3] | pKd [4] | binding affinity for hSHMT2 E98L [5] | binding affinity for hSHMT2 R425A [6] | pKd [7] | hSHMT2 N (stoichiometry, binding ratio) ([7]; ITC, 37°C) | hSHMT2 ΔG [7, 12] [kcal/mol] | hSHMT2 ΔH [7, 12] [kcal/mol] | hSHMT2 −TΔS [7, 12] [kcal/mol] | Tm of hSHMT1 w/ Gly-DCA [8] [°C] | Tm of hSHMT2 w/ Gly-DCA [9] [°C] | pIC50 [11] | SMILES | hSHMT1 ΔG ([10]; 100 mM NaCl, 0 µM PLP) [kcal/mol] | hSHMT1 ΔH ([10]; 100 mM NaCl, 0 µM PLP) [kcal/mol] | hSHMT1 −TΔS ([10]; 100 mM NaCl, 0 µM PLP) [kcal/mol] | hSHMT1 N (stoichiometry, binding ratio) [10] | pKd ([10]; read-out: hSHMT1 Kd, 100 mM NaCl, 0 µM PLP)
1 | 5.12 | 4.13 | too weak to quantitate | 7.19 | too weak to quantitate | too weak to quantitate | 6.60 | 0.83 | -9.4 | -8.6 | -0.8 | 78.8 | 77.4 |  | CC(CCC(=O)NCC(=O)O)C1CCC2C3CCC4CC(O)CCC4(C)C3CC(O)C12C (stereo not shown) [Gly-DCA, glycodeoxycholic acid] | -7.4 | -2.2 | -5.2 | 1.06 | 5.24
2 |  |  |  |  |  |  |  |  |  |  |  |  |  | 5.59 | C[C@H](CCC(=O)NCCS(=O)(=O)O)[C@H]1CC[C@H]2[C@@H]3CC[C@@H]4C[C@H](O)CC[C@]4(C)[C@H]3CC[C@]12C [Tau-LCA, taurolithocholic acid] |  |  |  |  | 
